# From ChEMBL document CHEMBL1938298, “Synthesis and characterization of [¹²⁵I]2-iodo N-[(S)-{(S)-1-methylpiperidin-2-yl}(phenyl)methyl]3-trifluoromethyl-benzamide as novel imaging probe for glycine transporter 1” (Bioorg Med Chem, 2011)
# Active and inactive are the calls of the source. The calls are words filed in the database; no cut-off is given here.
# How the values were obtained:
# Blood = assay: Drug uptake in ddY mouse blood at 11.1 kBq, iv after 30 min by gamma counting; assay type: ADME, organism-based; conditions: in vivo, 0.5 h
# Outline: (§1)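 Male ddY mice (6 weeks, 30–35 g) received about 11.1 kBq [125I]tracer in 0.1 mL i.v. via tail vein. Killed at set times, organs dissected and weighed, radioactivity gamma counted. Reported as % injected dose/g tissue, mean ± SD, n = 5–6.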
# Lung = assay: Drug uptake in ddY mouse lung at 11.1 kBq, iv after 5 min by gamma counting; assay type: ADME, organism-based; conditions: in vivo
# Outline: (§2)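 Male ddY mice (6 weeks, 30–35 g) were given about 11.1 kBq of [125I]tracer in 0.1 mL i.v. via the tail vein. At each time point the animals were killed and organs dissected, weighed and gamma-counted. Uptake is expressed as % injected dose per gram of tissue, mean ± SD, n = 5–6.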
# Heart [1] = assay: Drug uptake in ddY mouse heart at 11.1 kBq, iv after 5 min by gamma counting; assay type: ADME, organism-based; conditions: in vivo; outline: as §1
# Heart [2] = assay: Drug uptake in ddY mouse heart at 11.1 kBq, iv after 15 min by gamma counting; assay type: ADME, organism-based; conditions: in vivo; outline: as §1
# Mus musculus [3] = assay: In vivo binding affinity to GlyT1 in ddY mouse brain midbrain at 33.3 kBq, iv after 30 mins in presence of N-Me-SSR504734 2 mg/kg, iv administered 15 mins prior to compound administration relative to control; assay type: functional
# Spleen = assay: Drug uptake in ddY mouse spleen at 11.1 kBq, iv after 5 min by gamma counting; assay type: ADME, organism-based; conditions: in vivo; outline: as §2
# [4] = molecular target: T1, Sodium- and chloride-dependent glycine transporter 1 (Rattus norvegicus) (UniProt P28572); assay: Binding affinity to GlyT1 in rat brain medullary region at 0.03 to 0.04 nM preincubated for 20 mins in binding buffer before compound addition measured after 30 mins by autoradiography in presence of 0.01 mM GlyT1 inhibitor ALX5407 relative to control; assay type: tissue-based; conditions: tested as the 125I-labelled form
# T1 sequence (whole entry): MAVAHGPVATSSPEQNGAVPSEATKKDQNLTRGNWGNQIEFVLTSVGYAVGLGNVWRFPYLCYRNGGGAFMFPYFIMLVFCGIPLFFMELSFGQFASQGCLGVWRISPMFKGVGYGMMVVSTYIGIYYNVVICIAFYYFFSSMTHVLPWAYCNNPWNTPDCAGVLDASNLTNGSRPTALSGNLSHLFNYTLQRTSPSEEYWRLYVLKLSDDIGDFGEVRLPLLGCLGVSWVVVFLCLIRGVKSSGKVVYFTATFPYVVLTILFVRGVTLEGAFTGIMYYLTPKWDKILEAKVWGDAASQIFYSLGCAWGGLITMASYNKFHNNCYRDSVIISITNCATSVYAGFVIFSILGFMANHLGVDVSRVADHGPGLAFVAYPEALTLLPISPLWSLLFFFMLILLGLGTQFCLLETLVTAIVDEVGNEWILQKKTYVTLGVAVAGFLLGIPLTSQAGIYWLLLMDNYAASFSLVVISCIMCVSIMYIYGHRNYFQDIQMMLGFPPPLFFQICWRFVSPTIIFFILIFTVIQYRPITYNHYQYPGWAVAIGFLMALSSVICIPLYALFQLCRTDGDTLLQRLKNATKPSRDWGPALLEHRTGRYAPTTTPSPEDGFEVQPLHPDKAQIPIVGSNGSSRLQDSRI
# Outline: (§3)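 Rat brain sagittal sections (20 µm) preincubated 20 min at 25 °C in Tris-HCl buffer pH 7.5 (NaCl, KCl, MgCl2, CaCl2), then 30 min at 25 °C with [125I] tracer (100 kBq, 0.03–0.04 nM) plus competitor (10 µM; glycine 1 or 10 mM). Cold washes, imaging plate 3 days, ROI PSL minus background per mm². % control from ≥triplicate slices, three rats.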
# [5] = molecular target: T1, Sodium- and chloride-dependent glycine transporter 1 (Rattus norvegicus); assay: Binding affinity to GlyT1 in rat brain corpus callosum at 0.03 to 0.04 nM preincubated for 20 mins in binding buffer before compound addition measured after 30 mins by autoradiography in presence of GlyT1 inhibitor N-Me-SSR504734 relative to control; assay type: tissue-based; conditions: tested as the 125I-labelled form; outline: as §3
# [6] = molecular target: T1, Sodium- and chloride-dependent glycine transporter 1 (Rattus norvegicus); assay: Binding affinity to GlyT1 in rat brain cerebellum at 0.03 to 0.04 nM preincubated for 20 mins in binding buffer before compound addition measured after 30 mins by autoradiography in presence of 1 mM GlyT1 substrate glycine relative to control; assay type: tissue-based; conditions: tested as the 125I-labelled form; outline: as §3
# [7] = molecular target: T1, Sodium- and chloride-dependent glycine transporter 1 (Rattus norvegicus); assay: Binding affinity to GlyT1 in rat brain cerebral cortex at 0.03 to 0.04 nM preincubated for 20 mins in binding buffer before compound addition measured after 30 mins by autoradiography in presence of 0.01 mM GlyT1 inhibitor SSR504734 relative to control; assay type: tissue-based; conditions: tested as the 125I-labelled form; outline: as §3
# [8] = molecular target: T1, Sodium- and chloride-dependent glycine transporter 1 (Rattus norvegicus); assay: Binding affinity to GlyT1 in rat brain medullary region at 0.03 to 0.04 nM preincubated for 20 mins in binding buffer before compound addition measured after 30 mins by autoradiography in presence of 10 mM GlyT1 substrate glycine relative to control; assay type: tissue-based; conditions: tested as the 125I-labelled form; outline: as §3
# [9] = molecular target: T1, Sodium- and chloride-dependent glycine transporter 1 (Rattus norvegicus); assay: Binding affinity to GlyT1 in rat brain thalamus at 0.03 to 0.04 nM preincubated for 20 mins in binding buffer before compound addition measured after 30 mins by autoradiography in presence of 0.01 mM GlyT1 inhibitor SSR504734 relative to control; assay type: tissue-based; conditions: tested as the 125I-labelled form
# [10] = molecular target: T1, Sodium- and chloride-dependent glycine transporter 1 (Rattus norvegicus); assay: Binding affinity to GlyT1 in rat brain thalamus at 0.03 to 0.04 nM preincubated for 20 mins in binding buffer before compound addition measured after 30 mins by autoradiography in presence of 10 mM GlyT1 substrate glycine relative to control; assay type: tissue-based; conditions: tested as the 125I-labelled form
# Mus musculus [11] = assay: In vivo binding affinity to GlyT1 in ddY mouse brain cortex at 33.3 kBq, iv after 60 mins in presence of SSR504734 2 mg/kg, iv administered 15 mins prior to compound administration relative to control; assay type: functional, organism-based; design: dose 2 mg/kg; conditions: tested as the 125I-labelled form
# Outline: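 Blocking study in male ddY mice (6 weeks, 30–35 g). The blocker (2 mg/kg in 30% DMSO/saline) was injected i.v. 15 min before about 33.3 kBq [125I]tracer i.v.; mice were killed at 30 or 60 min. Brains were divided into cortex, corpus callosum, hippocampus, thalamus, midbrain, medulla and cerebellum, weighed and gamma-counted as % dose/g. Values are mean ± SD, n = 5–6, compared to control by Kruskal–Wallis with Dunn's post-test.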
# [12] = molecular target: T1, Sodium- and chloride-dependent glycine transporter 1 (Rattus norvegicus); assay: Binding affinity to GlyT1 in rat brain cerebellum at 0.03 to 0.04 nM preincubated for 20 mins in binding buffer before compound addition measured after 30 mins by autoradiography in presence of GlyT1 inhibitor N-Me-SSR504734 relative to control; assay type: tissue-based; conditions: tested as the 125I-labelled form; outline: as §3
# Mus musculus [13] = assay: In vivo binding affinity to GlyT1 in ddY mouse brain cerebral cortex at 200 kBq, iv after 60 mins by autoradiography relative to control; assay type: functional, organism-based; conditions: tested as the 125I-labelled form
# Outline: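 Ex vivo autoradiography in mice given 200 kBq [125I]tracer i.v. and killed at 60 min. Brains were removed, frozen on dry ice and cut into 20 µm sagittal cryosections, which were exposed to an imaging plate for 7 days. Regional signal was quantified as PSL/mm² (n = 5) and compared to control by Kruskal–Wallis with Dunn's post-test.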
# [14] = molecular target: T1, Sodium- and chloride-dependent glycine transporter 1 (Rattus norvegicus); assay: Binding affinity to GlyT1 in rat brain striatum at 0.03 to 0.04 nM preincubated for 20 mins in binding buffer before compound addition measured after 30 mins by autoradiography in presence of 0.01 mM GlyT1 inhibitor HPCP relative to control; assay type: tissue-based; conditions: tested as the 125I-labelled form
SMILES,Drug uptake (Blood),Drug uptake (Lung),Drug uptake (Heart [1]),Drug uptake (Heart [2]),Activity (Mus musculus [3]),Drug uptake (Spleen),Activity [4],Activity [5],Activity [6],Activity [7],Activity [8],Activity [9],Activity [10],Activity (Mus musculus [11]),Activity [12],Activity (Mus musculus [13]),Activity [14]
CN1CCCC[C@H]1[C@@H](NC(=O)c1cccc(C(F)(F)F)c1[125I])c1ccccc1,0.9 % ID/g,19.3 % ID/g,5.17 % ID/g,3.38 % ID/g,55%,5.11 % ID/g,,,,,,,,,,,
CN1CCCC[C@H]1[C@@H](NC(=O)c1cccc(C(F)(F)F)c1I)c1ccccc1,,,,,,,25.3%,20.2%,97.4%,29.3%,61.2%,29.6%,52.7%,inactive,28.9%,inactive,31.8%
